# Results gathered from unrelated publications.
# BCHE: Cholinesterase (BCHE, Equus caballus, UniProt P81908)
# Tyrosine-protein phosphatase YopH: Tyrosine-protein phosphatase YopH (Yersinia enterocolitica, UniProt P15273)
SMILES,target,test,setting,endpoint,result
COc1cc2c(cc1OC)C(=O)N(CC1CCN(CC3CCNC3)CC1)C2 (centres unmarked),BCHE,"enzyme activity, inhibitor, Ellman",1 µM,inhibition,-13.6%
CCN(CC)CCCC[C@H](NC(=O)[C@H](CC(C)C)NC(=O)[C@H](C)NC(=O)[C@H](Cc1ccccc1)NC(=O)c1ccc(C(C)(C)C)cc1)C(=O)N[C@@H](CO)C(=O)OC,"Transcription initiation factor TFIID subunit 1, BD2 (TAF1, Homo sapiens, UniProt P21675)","thermal stability, DSF",25 µM,ΔTm,0.62 °C
O=S(=O)([O-])[O-].[O]=[V+2],Tyrosine-protein phosphatase YopH,"enzyme activity, inhibitor",25 µM,inhibition,99.7%
Nc1ncc(-c2nc(N3CCOCC3)nc(N3CCOCC3)n2)c(C(F)F)n1,"Ribosomal protein S6 kinase alpha-3, C-terminal kinase domain (RPS6KA3, Homo sapiens, UniProt P51812)","binding, competition with immobilised ligand",10 µM,remaining binding,84%
COc1cc2c(cc1OC)C(=O)N(CC1CCN(Cc3ccccc3)CC1)C2,BCHE,"enzyme activity, inhibitor, Ellman",1 µM,inhibition,-4.8%
C#Cc1n[nH]c2c(-c3cn(C(C)c4ccccn4)c(=O)[nH]c3=O)cc(F)cc12 (centres unmarked),"Mitogen-activated protein kinase kinase kinase 9 (MAP3K9, Homo sapiens, UniProt P80192)","enzyme activity, inhibitor",1 µM,inhibition,5%
[O]=[V]([S]c1cccc[n+]1[O-])[S]c1cccc[n+]1[O-],Tyrosine-protein phosphatase YopH,"enzyme activity, inhibitor",25 µM,inhibition,99.5%
COc1ncccc1-c1cnn2ccc(N3CCN(C(=O)OC(C)C)CC3)nc12,"Serine/threonine-protein kinase MRCK alpha (CDC42BPA, Homo sapiens, UniProt Q5VT25)","binding, competition with immobilised ligand",1 µM,remaining binding,72%
